# Columns and labels:
# MTT cell viability assay = type: cell-based, rat; conditions: rat, RBL-2H3 cells
# Procedure, shortened: (§1)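 Cells grown in DMEM with 10% FBS, penicillin (100 U mL−1) and streptomycin (100 μg mL−1) at 37 °C under humidified 5% CO2. Pure compounds tested at 1 to 400 μM; viability read by MTT assay. Mean, n = 3, relative to untreated (DMSO) control.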
# human neutrophils [1] = experiment: Superoxide anion generation in fMLF/cytochalasin B-induced human neutrophils; type: cell-based; conditions: for IC50: read-out: Superoxide anion generation IC50
# Procedure, shortened: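 Human neutrophils taken from venous blood of healthy volunteers aged 20–30 years. Superoxide from activated cells measured as ferricytochrome c reduction. Pure compounds tested at 0.3–10 μM. Mean ± S.E.M., n = 3–6, vs 0.1% DMSO control; IC50 is the concentration giving 50% inhibition.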
# human neutrophils [2] = experiment: Elastase release in fMLF/cytochalasin B-induced human neutrophils; type: cell-based; conditions: for inhibition at 10 µM / IC50: Homo sapiens, Neutrophil; for inhibition at 10 µM: read-out: Elastase release % Inhibition; for IC50: read-out: Elastase release IC50
# Procedure, shortened: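 Neutrophils isolated from venous blood of healthy adult volunteers aged 20–30 years. Release from activated cells measured with MeO-Suc-Ala-Ala-Pro-Val-p-nitroanilide as elastase substrate. Pure compounds tested at 0.3–10 μM. LY294002 as positive control. Mean ± S.E.M., n = 3–6, vs 0.1% DMSO control; IC50 is the concentration giving 50% inhibition.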
# neutrophil elastase (NE) = target: T1, neutrophil elastase (NE) (Homo sapiens, UniProt P08246); experiment: Cell-free elastase enzymatic activity assay; type: biochemical; conditions: read-out: Inhibition of elastase enzyme activity
# T1 sequence (P08246 30-247 limits assumed): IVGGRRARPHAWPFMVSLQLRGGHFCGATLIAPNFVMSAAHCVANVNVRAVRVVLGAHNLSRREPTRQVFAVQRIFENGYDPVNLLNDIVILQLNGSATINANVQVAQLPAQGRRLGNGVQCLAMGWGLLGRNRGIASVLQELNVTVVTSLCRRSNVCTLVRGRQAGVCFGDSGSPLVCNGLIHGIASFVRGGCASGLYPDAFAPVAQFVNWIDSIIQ
# Procedure, shortened: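 Neutrophils (6 × 10^5 cells per mL) preheated 5 min at 37 °C with CaCl2 (1 mM), primed with CB (1.5 μg mL−1) for 2 min, then fMLF (0.1 μM) to release elastase. Cell-free supernatant taken after centrifugation (1000g, 5 min, 4 °C), warmed to 37 °C and given test compound (10 μM) or DMSO for 2 min. MeO-Suc-Ala-Ala-Pro-Val-p-nitroanilide (100 μM) added for 10 min; A405 read. Mean ± S.E.M., n = 4; t-test.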
# SARS-CoV-2 M^pro = conditions: read-out: M^pro inhibition IC50; cited from earlier work
# [3] = tested on: human neutrophil elastase; conditions: read-out: Human neutrophil elastase IC50; previous study; cited from earlier work
# RBL-2H3 cells [4] = experiment: MTT cell viability assay; type: cell-based, rat; conditions: 100 μM; MTT
# Procedure, shortened: as §1
# RBL-2H3 cells [5] = experiment: Antigen-induced degranulation; type: cell-based, rat; conditions: for % Inhibition of antigen-induced degranulation: mean ± SEM
# RBL-2H3 cells [6] = experiment: A23187-induced degranulation; type: cell-based, rat; conditions: mean ± S.E.M.
# [7] = Homo sapiens, Neutrophil, read-out: Superoxide anion generation % Inhibition
# [8] = at 10 μM, fMLF/CB-induced human neutrophils, mean ± S.E.M.
Compound,viability at 100 µM (MTT cell viability assay) [%],inhibition at 10 µM (human neutrophils [1]; [7]) [%],"IC50 (human neutrophils [1]; Homo sapiens, Neutrophil) [µM]",inhibition at 10 µM (human neutrophils [2]) [%],IC50 (human neutrophils [2]) [µM],inhibition at 10 µM (neutrophil elastase (NE)) [%],other results
"CN1CCCC(n2nc(Cc3ccc(Cl)cc3)c3ccccc3c2=O)CC1 (stereo not drawn) [Azelastine, reference compound]",–,–,–,–,–,–,viability at 20 µM (MTT cell viability assay): > 90%
"COc1cc(O)c2c(=O)c(OC)c(-c3ccc(O)cc3)oc2c1 [Compound 7, kumatakenin]",> 90,24.1 ± 2.75,> 10,22.9 ± 4.29,> 10,20.3 to 27.1,–
"COc1cc(O)c2c(=O)c(OC)c(-c3ccc(O)c(OC)c3)oc2c1 [Compound 9, pachypodol]",> 90,67.5 ± 4.55,6.07 ± 0.65,31.6 ± 5.02,> 10,20.3 to 27.1,–
"O=c1c(-c2ccc(O)cc2)coc2cc(O)cc(O)c12 [Genistein, reference compound]",–,–,1.52 ± 0.17,31.6 ± 7.29,16.3 ± 4.26,–,inhibition at 3 µM (human neutrophils [1]; [7]): 67%
O=c1cc(-c2ccc(O)c(-c3c(O)cc(O)c4c(=O)cc(-c5ccc(O)cc5)oc34)c2)oc2cc(O)cc(O)c12 [amentoflavone],–,–,–,–,–,–,IC50 (SARS-CoV-2 M^pro): 8.3 µM
penduletin [Compound 8],–,–,–,–,–,–,"IC50 [3]: 65.4 µM; % Viability, RBL-2H3 (RBL-2H3 cells [4]): >90%; Superoxide anion generation % Inhibition (human neutrophils [1]; [8]): 73.76 ± 5.24%; % Inhibition of antigen-induced degranulation (RBL-2H3 cells [5]; 1 μM): 33.9 ± 8.6 %; % Inhibition of antigen-induced degranulation (RBL-2H3 cells [5]; 10 μM): 85.8 ± 5.1 %; IC50 (RBL-2H3 cells [5]; read-out: Antigen-induced degranulation IC50): 3.8 µM; % Inhibition of A23187-induced degranulation (RBL-2H3 cells [6]; 1 μM): 4.8 ± 3.9%; % Inhibition of A23187-induced degranulation (RBL-2H3 cells [6]; 10 μM): 25.1 ± 7.3%; Elastase release % Inhibition (human neutrophils [2]; [8]): 33.00 ± 7.94%"
